Experimental data from ChEMBL document CHEMBL4392855, “Scaffold hopping of fused piperidine-type NK3 receptor antagonists to reduce environmental impact” (Bioorg Med Chem, 2019).

What was measured:
[1] = Stability in pH 7.4 phosphate buffer assessed as compound degradation at 30 uM by HPLC analysis; type: physicochemical; settings: pH 7.4, 30 µM
[2] = Stability in pH 4 acetate buffer assessed as compound degradation at 30 uM by HPLC analysis; type: physicochemical; settings: pH 4, 30 µM
[3] = Stability in rat serum assessed as compound degradation at 50 uM by HPLC analysis; type: ADME, cell-free
[4] = Stability in pH 10 carbonate buffer assessed as compound degradation at 30 uM by HPLC analysis; type: physicochemical; settings: pH 10, 30 µM
[5] = biological target: T1, Neuromedin-K receptor (Homo sapiens, UniProt P29371); assay: Antagonistic activity against NK3R (unknown origin) expressed in CHO cells assessed as inhibition of NKB-induced intracellular calcium flux by Calcium 4 assay; type: functional, cell-based
T1 sequence (P29371 whole entry): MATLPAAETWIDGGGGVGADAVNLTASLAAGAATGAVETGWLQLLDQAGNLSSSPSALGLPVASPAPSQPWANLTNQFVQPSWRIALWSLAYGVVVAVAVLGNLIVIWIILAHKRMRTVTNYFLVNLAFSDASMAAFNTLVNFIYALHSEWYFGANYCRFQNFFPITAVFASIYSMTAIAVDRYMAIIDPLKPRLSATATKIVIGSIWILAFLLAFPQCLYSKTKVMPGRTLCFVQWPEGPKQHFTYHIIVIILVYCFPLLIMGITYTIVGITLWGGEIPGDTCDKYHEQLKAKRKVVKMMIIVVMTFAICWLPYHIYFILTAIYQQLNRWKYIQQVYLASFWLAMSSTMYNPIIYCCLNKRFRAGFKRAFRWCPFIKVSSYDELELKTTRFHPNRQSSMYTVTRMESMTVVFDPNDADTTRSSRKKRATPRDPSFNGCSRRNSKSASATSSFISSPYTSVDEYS

[6] = Photo-stability in 50 mM pH 7.4 phosphate buffer assessed as compound degradation at 30 uM under UV-light irradiation by HPLC analysis; type: physicochemical; settings: pH 7.4, 30 µM
Outline: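 Compound at 30 μM in 50 mM phosphate buffer pH 7.4/EtOH 70:30 (0.1% DMSO) was exposed to a mercury xenon lamp (1500 W/m^2). Aliquots sampled at intervals were diluted 1:1 with MeCN and run on HPLC with 254 nm detection. Ratios were calculated from calibration curves.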

[7] = Photo-stability in 50 mM pH 7.4 phosphate buffer assessed as compound degradation at 30 uM exposed to xenon lamp irrational (> 325 nm) by HPLC analysis; type: physicochemical; settings: pH 7.4, 30 µM
Outline: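 Compound at 30 μM in 50 mM phosphate buffer pH 7.4/EtOH 70:30 (0.1% DMSO) was irradiated with a xenon arc lamp (900 W/m^2), with filters cutting wavelengths below 325 nm. Aliquots taken at intervals were diluted with MeCN and analysed by HPLC with 254 nm UV detection. Remaining amounts were taken from calibration curves.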

[8] = biological target: T1, Neuromedin-K receptor; assay: Antagonistic activity against NK3R (unknown origin) expressed in CHO cells assessed as inhibition of NKB-induced intracellular calcium flux under UV-light irradiation by Calcium 4 assay; type: functional, cell-based

Row | SMILES | Stability [1] | Stability [2] | Stability [3] | Stability [4] | IC50 [5] [µM] | Stability [6] | Stability [7] | IC50 [8] [µM]
1 | C[C@@H]1c2noc(-c3ccc4ccccc4n3)c2CCN1C(=O)c1ccc(F)cc1 | Stable | Stable | Stable | Stable | 11.8 |  |  | 
2 | C[C@H]1c2noc(-c3ccc4ccccc4n3)c2CCN1C(=O)c1ccc(F)cc1 | Stable | Stable | Stable | Stable | 13.7 |  |  | 
3 | CC1c2noc(-c3ccc4ccccc4n3)c2CCN1C(=O)c1ccc(F)cc1 (stereo unspecified) | Stable | Stable | Stable | Stable | 10.3 | Unstable | Unstable | > 100

Compounds with a lower IC50 [5], results first:

Row | Stability [1] | Stability [2] | Stability [3] | Stability [4] | IC50 [5] [µM] | Stability [6] | Stability [7] | IC50 [8] [µM] | SMILES
4 | Stable | Stable | Stable | Stable | 8.2 | Stable |  |  | CC1c2onc(-c3ccc4ccccc4n3)c2CCN1C(=O)c1ccc(F)cc1 (stereo unspecified)
5 | Stable | Stable | Stable | Stable | 4.1 | Stable |  |  | CC1c2nnn(-c3ccc4ccccc4n3)c2CCN1C(=O)c1ccc(F)cc1 (stereo unspecified)
6 | Stable | Stable | Stable | Stable | 0.26 | Stable |  |  | C[C@@H]1c2nnc(-c3ccc4ccccc4n3)n2CCN1C(=O)c1ccc(F)cc1
